Experimental data of several laboratories.
Compare with care: the assays were run in different laboratories.
Target: Tyrosine-protein kinase ITK/TSK (ITK, Homo sapiens, UniProt Q08881)
Sequence (Q08881 1-620, as in one of the studies): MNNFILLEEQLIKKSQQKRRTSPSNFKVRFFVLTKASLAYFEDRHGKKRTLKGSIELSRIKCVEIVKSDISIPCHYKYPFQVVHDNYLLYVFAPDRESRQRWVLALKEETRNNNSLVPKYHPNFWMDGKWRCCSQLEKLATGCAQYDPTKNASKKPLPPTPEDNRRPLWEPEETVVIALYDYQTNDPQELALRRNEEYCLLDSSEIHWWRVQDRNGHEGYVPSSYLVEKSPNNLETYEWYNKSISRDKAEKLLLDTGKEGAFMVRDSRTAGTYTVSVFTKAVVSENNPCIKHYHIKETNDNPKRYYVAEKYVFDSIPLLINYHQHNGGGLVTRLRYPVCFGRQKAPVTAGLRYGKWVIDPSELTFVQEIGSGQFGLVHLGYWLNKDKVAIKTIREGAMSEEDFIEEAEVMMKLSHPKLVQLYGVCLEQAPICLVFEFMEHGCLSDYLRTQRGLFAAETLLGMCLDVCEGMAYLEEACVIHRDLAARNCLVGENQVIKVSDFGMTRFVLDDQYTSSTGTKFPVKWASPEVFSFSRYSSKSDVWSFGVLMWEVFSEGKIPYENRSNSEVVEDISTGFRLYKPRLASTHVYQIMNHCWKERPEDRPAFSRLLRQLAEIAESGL

SMILES | observed | action | technique | tested at | quantity | value
N#CC1(c2ccccn2)CCN(Cc2cc(C(=O)O)c(=O)n3ccccc23)CC1 | cell-free assay |  | competition with immobilised ligand | 1 µM | remaining binding | 100%
CC(C)(C)c1cc(C=C(C#N)C#N)cc(Br)c1O | enzyme activity | inhibitor |  | 0.5 µM | remaining activity | 98.4%
Cn1cc(-c2cccc(N3CCc4c(sc5c4CC(C)(C)C5)C3=O)c2CO)cc(Nc2ccncn2)c1=O | enzyme activity | inhibitor |  | 1 µM | inhibition | 6%
COc1ncccc1-c1cnn2ccc(N3CCN(C(=O)OC(C)C)CC3)nc12 | binding |  | competition with immobilised ligand | 1 µM | remaining binding | 100%
Cc1nn(C)cc1-c1nc2c(N3CCN(Cc4ccc(Cl)cc4)CC3)c(Cl)cnc2[nH]1 | binding |  | competition with immobilised ligand | 1 µM | remaining binding | 100%
O=c1[nH]c2ccccc2n1C1CCN(Cc2ccc(-c3[nH]c4cc5ncnc5cc4nc3-c3ccccc3)cc2)CC1 | cell-free assay |  |  | 0.5 µM | remaining signal | 99.8%
Cn1cc(-c2cc(F)cc(N3CCn4c(cc5c4CCCC5)C3=O)c2CO)cc(Nc2ccc(N3CCN(C4COC4)CC3)cn2)c1=O | enzyme activity | inhibitor |  | 0.1 µM | inhibition | 4%
Cn1cncc1[C@@](O)(COc1ccc(C#N)cc1-c1ccc(OC(F)(F)F)cc1)c1ccc(C#N)cc1 | cell-free assay |  | competition with immobilised ligand | 1 µM | remaining binding | 100%
Nc1ncc(-c2nc(N3CCOCC3)nc(N3CCOCC3)n2)c(C(F)F)n1 | binding |  | competition with immobilised ligand | 10 µM | remaining binding | 44%
